Source: PubChem BioAssay
In the library only some 6.3% were active in any assay of this set; here they are far more common.
PostGolgi ctrl: yeast control strain growth, post-Golgi counter-screen; AID 738; inhibition, % at 10 µM; 5% of 98,000 active; efflux-deficient yeast background strain, growth absorbance A615, 16 h
PostGolgi yeast: growth inhibition of a yeast mutant, post-Golgi transport screen. 0.9% of 98,000 active. AID 739. post-Golgi transport phenotypic cell assay. inhibition, % at 10 µM;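 also: yeast cells grown in 1536-well plates; yeast grown about 18 h at 30C before absorbance read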
E coli WT exp: growth inhibitors of E. coli BW25113 wild type; OD600 absorbance; growth inhibition, % at 100 µM; 0.15% of 98,000 active;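 active = growth inhibition above about 50% at one test dose, limit read from the data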;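 also: growth measured after 20 h incubation at 37 °C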
Ecoli tolC: E. coli tolC mutant growth inhibition; E. coli BW25113 tolC mutant growth, OD615; growth inhibition, % at 10 µM (by protocol); 2.2% of 65,000 active; AID 573;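 active = growth inhibition at or above a cutoff equal to the mean over every tested compound plus 3 SD, cut at about 60% in these data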;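 also: growth measured after 20 h incubation at 37 °C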
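Material: E. coli BW25113 ΔtolC::kan, tolC deletion mutant strain. Measure: percent growth inhibition. Schedule: 37 °C, 20 h exposure. Doses: single-point testing at 10 µM. Signal: A615 absorbance measurement. Buffer or medium: kanamycin-containing LB broth (50 µg/mL).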
Numbers stand for hits; – = inactive; · = no result shown. Rule as the data show it, unless noted: active = inhibition above about 30%; inactive = the rest.

SMILES	PostGolgi ctrl	PostGolgi yeast	E coli WT exp	Ecoli tolC
Cc1cccc(-c2nc(CS(=O)CC(=O)NCCCSC3CCCCC3)c(C)o2)c1 (stereo unspecified)	–	–	–	73
COc1ccccc1CNC(=O)c1ccc(NS(=O)(=O)c2c(C)noc2C)cc1	–	–	–	–
Cc1ccc(C2NC(=O)c3c(sc4c3CCN(C)C4)N2)o1 (stereo unspecified)	–	32.5	–	–
CCOC(=O)C1=C(O)C(Nc2nccs2)(C(F)(F)F)N=C1C (stereo unspecified)	35	–	–	–
CCN1C(=S)SC(=O)C1=C1C=C(C)N(Cc2ccco2)C(C)=C1	37.8	–	–	–
O=S(=O)(Nc1nc2ccccc2nc1N1CCN(c2ccccc2F)CC1)c1ccc(Cl)cc1	–	–	–	·
CC(C)NS(=O)(=O)c1ccc(NC(=O)C2CC3C=CC2C3)cc1 (stereo unspecified)	–	–	–	·
Cc1cc(C)c(C)c(OCC(=O)NCc2nc(-c3ccccc3)no2)c1	41	–	–	–
Cc1ccc(Sc2ccc(/C=N/O)cc2[N+](=O)[O-])cc1	30.9	–	–	·
CCC(Sc1nc(N)cc(N)n1)C(=O)O (stereo unspecified)	–	–	–	·
CCOC(=O)Cc1csc(NC(=O)c2ccc(S(=O)(=O)N3CCCCC3)cc2)n1	–	–	–	61.5
CCCCn1c2c(c(=N)c3c1CCC3)CCC2	–	–	–	–
Cc1cc(C)n(-c2nncn2NC(=O)c2ccc(Cl)cc2O)n1	–	–	–	–
COc1ccc(C2Oc3ccccc3C3=C2C(c2cccs2)n2ncnc2N3)cc1 (stereo unspecified)	–	–	–	·
CC1(C)CC(=O)c2cn3nc(C(F)(F)F)nc3nc2C1	–	–	–	·
CCSc1nnc([C@@H]2CCCN2C(=O)OC(C)(C)C)o1	–	–	–	–
CCCCCOc1ccc(C(=O)NCC(=O)NCC(=O)OCC)cc1	–	–	–	–
O=c1c2c(nc3n1CCCCC3)-c1ccccc1CC21CCCC1	46	–	–	91
O=C(Nc1ncc(Cc2cccc(Cl)c2)s1)C1=NCCN1	–	–	–	·
O=C(c1ccc(Cl)cc1Cl)C1(n2cncn2)Oc2ccccc2C1O (stereo unspecified)	96	100	–	–
O=C(O)c1c(-c2ccccc2)c2oc3ccccc3c2[nH]c1=O	–	–	–	–
CCCCN(Cc1ccccc1)S(=O)(=O)c1cc(Br)cc2c1N(C(C)=O)C(C)C2 (stereo unspecified)	36	–	–	·
CCCCCOC(=O)CSc1nnc(-c2ccccc2)c(=O)[nH]1	–	–	–	–
Cc1ccc(C(=O)Nc2ccc(Br)c(C(F)(F)F)c2)cc1	–	35.6	–	·
O=C(Nc1nncs1)C1c2ccccc2Oc2ccccc21	–	–	–	–
SMILES	PostGolgi ctrl	PostGolgi yeast	E coli WT exp	Ecoli tolC
CC(C)COCC1CC2(CC(C)C(=O)CC2=O)C(=O)O1 (stereo unspecified)	–	–	–	–
O=C(CSc1nnc2c3ccccc3c3ccccc3c2n1)Nc1ccccc1	45	–	–	·
COc1cc2c(cc1NC(=O)CSc1nnc(Cc3cccs3)n1Cc1ccco1)oc1ccccc12	33	–	–	·
Cc1nn(-c2ccccn2)c(C)c1Oc1ccccc1O	–	34	–	–
Brc1ccc(-c2nc(-c3ccccc3)no2)o1	–	–	–	98
Cc1nnc(SCC(=O)N2CCC(c3noc4ccc(F)cc34)CC2)s1	–	–	–	–
CC(C)c1nnc(NC(=O)C2CCN(c3nc4ccccc4s3)CC2)s1	34	–	–	–
COc1ccc(NC(=O)COC(=O)c2c3c(nc4ccccc24)CCCC3)cc1	34	–	–	·
COc1ccc(NC(=O)c2ccc(NS(=O)(=O)c3c(C)noc3C)cc2)cc1OC	–	–	–	–
O=C1C2ON(c3ccccc3)C(c3ccncc3)C2C(=O)N1c1ccccc1 (stereo unspecified)	–	–	–	–
CCOc1ccc(C(=O)/C=C/c2ccccc2C(F)(F)F)cc1	–	–	–	·
Cc1ccc(-n2nnnc2SCC(=O)Nc2cccc(NC(=O)c3ccco3)c2)cc1C	37.7	–	–	–
CCOC(=O)c1csc(Nc2nc3ccc(F)cc3s2)n1	–	–	–	88.1
CCOC(=O)c1oc2cc(O)c(CC)cc2c(=O)c1-c1ccc2c(c1)OCCO2	30	–	–	–
CC1CCCCN1S(=O)(=O)c1ccc(C(=O)Nc2nnc(-c3ccccc3Cl)o2)cc1 (stereo unspecified)	–	–	–	100.0
Cc1ccc(-c2nn(-c3ccccc3)cc2C2SCC(=O)N2Cc2ccccc2)o1 (stereo unspecified)	58.3	–	–	–
O=S(=O)(c1ccc(Oc2ccc(Br)cc2)cc1)N1CCOCC1	63	–	–	–
Cc1cc(C)nc(SCc2nnc(SCC(=O)Nc3nccs3)n2Cc2ccco2)n1	–	–	–	–
COc1ccc(N2CCN(C(=O)c3ccc(CS(=O)(=O)c4ccc(OC)cc4)o3)CC2)cc1	–	–	–	–
O=C(c1ccccc1)c1ccc(CN2C(=O)c3ccccc3C2=O)o1	–	–	–	–
CCn1c(SCC(=O)NCC(=O)Nc2ccc(F)cc2)nnc1-c1ccncc1	35	–	–	·
O=c1c(Cl)nc2cc(Cl)ccc2n1CCNc1ncc(C(F)(F)F)cc1Cl	98.8	75.8	–	·
COc1ccc(OC)c(Nc2nc(-c3sc(C)nc3C)cs2)c1	48	–	–	–
S=C(Nc1ccccc1)Nc1nc2ccccc2n1CCOc1ccccc1	31.7	–	–	·
CN(C)Cc1nc2c(c(=O)[nH]1)C1(CCCCC1)Cc1ccccc1-2	–	–	–	62
SMILES	PostGolgi ctrl	PostGolgi yeast	E coli WT exp	Ecoli tolC
Cc1ccccc1OCCNC(=O)c1ccccc1Sc1ccccc1C#N	–	–	–	·
CC(C)CCn1c(Oc2ccccc2Cl)nc2c1c(=O)n(C)c(=O)n2C	32	–	–	·
Cc1ccc2[nH]c(=O)c(CN(CC3CCCO3)S(=O)(=O)c3c(C)ccc4nsnc34)cc2c1 (stereo unspecified)	32	–	–	–
O=C(Nn1cnnc1)c1cc(-c2ccccn2)nc2ccccc12	–	–	–	–
Oc1ccc(Nc2nc3ccccc3nc2Nc2ccc(O)cc2)cc1	–	–	–	·
O=C1CC(c2ccco2)Cc2nc(N3CCc4ccccc4C3)ncc21 (stereo unspecified)	42	–	–	–
CCn1c(CNc2ccc(C(=O)O)cc2)nc2ccccc21	–	39	–	·
CCc1nnc(NC(=O)c2ccc(S(=O)(=O)N(CCOC)CCOC)cc2)o1	–	–	–	–
CCCCC(CC)CNC(=O)c1[nH]c(C)c(C(C)=O)c1C (stereo unspecified)	–	–	–	62
CCOC(=O)C(O)(CCC(O)(C(=O)OCC)C(=O)OCC)C(=O)OCC	–	–	–	–
COc1cccc(CSc2nc3sc(C)c(C)c3c(=O)n2Cc2ccco2)c1	–	–	–	–
c1ccc(NCc2nc(-c3ccccc3)no2)cc1	32	–	–	–
CC(C)(C)C(=O)[C@H]1[C@H](c2ccccc2)[C@@]2(N=C(c3ccccc3)OC2=O)C2c3ccccc3C=NN21 (stereo partly specified)	37	–	–	·
